Results on six substances are retold here after PMC8926318 (Iranian Journal of Biotechnology, 2021).

Assay [1] deals with LNCaP (human prostatic carcinoma cell line). Put plainly: MTT cell viability assay, LNCaP. Conditions: LNCaP cells, 48 h, 1000 µM, p<0.01. It is filed as cell-based. Put shortly: (§1)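 Cells kept in RPMI1640 with 10% FBS, penicillin and streptomycin (100 µg.mL-1 each) at 37 °C, 5% CO2. Plated at 10⁴ cells/well for 24 h, then given test compound at 10, 100 or 1000 µM for 48 h. MTT (5 mg.mL-1 in PBS) added for 4 h at 37 °C. Formazan dissolved in DMSO for 20 min, read at 570 nm. At least triplicate; one-way ANOVA with Tukey post hoc.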

Assay [2] has as its system HepG2 (human liver cancer cell line). Put plainly: MTT cell viability assay, HepG2. The settings on record: HepG2 cells, 48 h, only at the highest concentration (1000 µM); for viability inhibition compared with the triazole compound (in words): Fig. 5; for inhibitory activity compared with ciprofloxacin (in words): Fig. 3. It is filed as cell-based. In outline: as §1
A further assay relates to human fibrosarcoma cells. Conditions: by inducing apoptosis; cited from earlier work.
The subject of a further assay is human colorectal cells. Conditions: cited from earlier work.

On to triazole-YIGSR [triazole-C2], for which the “toxicity compared with unconjugated congener (in words)” value in assay [1] is listed as “more significant”. Besides, the “viability inhibition compared with the triazole compound (in words)” value in assay [2] was “noticeable viable inhibition”.

As to YIGSR [C2], the “effect on tumor growth and metastasis (in words)” value in the assay with human fibrosarcoma cells is “inhibitory effect on tumor growth and metastasis”.

Take LSGNK [C1]: the “anti-proliferative activity (in words)” value in the assay with human colorectal cells was “anti-proliferative agent”.

ciprofloxacin-LSGNK [Cipro-C1]: the “inhibitory activity compared with ciprofloxacin (in words)” value in assay [2] was “more inhibitory activity”.

Consider ciprofloxacin-YIGSR [Cipro-C2], for which the “inhibitory activity compared with ciprofloxacin (in words)” value in assay [2] is listed as “more inhibitory activity”.

For triazole-LSGNK [triazole-C1], in assay [2], the “viability inhibition compared with the triazole compound (in words)” value is recorded as “noticeable viable inhibition”.
